The source made the active and inactive calls.
What was measured:
[1] = Tmax in Sprague-Dawley rat at 3 mg/kg, po administered as single dose measured up to 24 hrs post dose by LC-MS/MS analysis; format: ADME, organism-based; settings: in vivo
Mus musculus [2] = test: Antidiabetic activity in C57BL/6J mouse assessed as increase in plasma insulin levels at 3 mg/kg, po administered 1 hr prior to glucose challenge measured after 120 mins during OGTT by ELISA; format: functional, organism-based
Mus musculus [3] = test: Antidiabetic activity in po dosed C57BL/6J mouse assessed as reduction of plasma glucose excursion administered 1 hr prior to glucose challenge measured after 120 mins by IPGTT; format: functional, organism-based
Mus musculus [4] = test: Antidiabetic activity in C57BL/6J mouse assessed as reduction in plasma glucose excursion at 3 mg/kg, po administered 1 hr prior to glucose challenge measured after 120 mins in presence of DPP4 inhibitor BMS-538305 by OGTT assay; format: functional, organism-based
[5] = Clearance in Beagle dog at 0.5 mg/kg, iv administered as single dose measured up to 24 hrs post dose by LC-MS/MS analysis; format: ADME, organism-based, Canis lupus familiaris; settings: in vivo
[6] = Cmax in C57BL6 mouse at 1 mg/kg, po administered as single dose measured up to 24 hrs post dose by LC-MS/MS analysis; format: ADME, organism-based; parameters: dose 1 mg/kg, route oral; settings: in vivo
Mus musculus [7] = test: Antidiabetic activity in C57BL/6J mouse assessed as effect on active GLP-1 levels at 3 mg/kg, po administered 1 hr prior to glucose challenge measured after 120 mins during OGTT assay by ELISA; format: functional, organism-based
[8] = Half life in cynomolgus monkey at 0.5 mg/kg, iv administered as single dose measured up to 24 hrs post dose by LC-MS/MS analysis; format: ADME, organism-based, Macaca fascicularis; settings: in vivo
[9] = Volume of distribution at steady state in cynomolgus monkey at 0.5 mg/kg, iv administered as single dose measured up to 24 hrs post dose by LC-MS/MS analysis; format: ADME, organism-based, Macaca fascicularis; settings: in vivo, read-out: Vdss
[10] = Clearance in Sprague-Dawley rat at 1 mg/kg, iv administered as single dose measured up to 24 hrs post dose by LC-MS/MS analysis; format: ADME, organism-based; settings: in vivo
[11] = Tmax in C57BL6 mouse at 1 mg/kg, po administered as single dose measured up to 24 hrs post dose by LC-MS/MS analysis; format: ADME, organism-based; settings: in vivo
[12] = Half life in rat liver microsomes at 1 to 3 uM incubated for 20 mins in presence NADPH measured up to 90 mins by LC/MS/MS analysis; format: ADME, microsome; settings: liver microsomes
[13] = target: Free fatty acid receptor 1 (Homo sapiens, UniProt O14842); test: Agonist activity at human GPR40 expressed in CHOA12 cells assessed as induction of Ca2+ mobilization by FLIPR assay; format: functional, cell-based
Chain of Free fatty acid receptor 1 (O14842 whole entry): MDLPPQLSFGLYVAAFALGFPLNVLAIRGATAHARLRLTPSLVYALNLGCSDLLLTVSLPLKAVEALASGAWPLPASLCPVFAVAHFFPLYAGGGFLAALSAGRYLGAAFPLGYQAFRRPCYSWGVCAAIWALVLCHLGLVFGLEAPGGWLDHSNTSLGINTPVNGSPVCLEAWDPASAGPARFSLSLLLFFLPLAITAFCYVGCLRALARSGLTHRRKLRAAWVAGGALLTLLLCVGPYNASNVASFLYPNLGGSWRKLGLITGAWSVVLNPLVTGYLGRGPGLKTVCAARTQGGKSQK

[14] = Oral bioavailability in Beagle dog at 1 mg/kg administered via gavage as single dose measured up to 24 hrs post dose by LC-MS/MS analysis; format: ADME, organism-based, Canis lupus familiaris; settings: in vivo
[15] = Clearance in cynomolgus monkey at 0.5 mg/kg, iv administered as single dose measured up to 24 hrs post dose by LC-MS/MS analysis; format: ADME, organism-based, Macaca fascicularis; settings: in vivo
[16] = Volume of distribution at steady state in CD1 mouse at 1 mg/kg, iv via bolus dose or 1 mg/kg, po administered as single dose measured up to 24 hrs post dose by LC-MS/MS analysis; format: ADME, organism-based; settings: in vivo, read-out: Vdss
[17] = Oral bioavailability in Sprague-Dawley rat at 3 mg/kg administered via gavage as single dose measured up to 24 hrs post dose by LC-MS/MS analysis; format: ADME, organism-based; settings: in vivo
[18] = Clearance in CD1 mouse at 1 mg/kg, iv administered as bolus dose or 1 mg/kg, po administered as single dose measured up to 24 hrs post dose by LC-MS/MS analysis; format: ADME, organism-based; settings: in vivo
[19] = Oral bioavailability in cynomolgus monkey at 1 mg/kg administered via gavage as single dose measured up to 24 hrs post dose by LC-MS/MS analysis; format: ADME, organism-based, Macaca fascicularis; settings: in vivo
[20] = Volume of distribution at steady state in Sprague-Dawley rat at 1 mg/kg, iv administered as single dose measured up to 24 hrs post dose by LC-MS/MS analysis; format: ADME, organism-based; settings: in vivo, read-out: Vdss
[21] = Volume of distribution at steady state in Beagle dog at 0.5 mg/kg, iv administered as single dose measured up to 24 hrs post dose by LC-MS/MS analysis; format: ADME, organism-based, Canis lupus familiaris; settings: in vivo, read-out: Vdss
[22] = Stability in rat liver microsomes assessed as parent compound remaining at 1 to 3 uM incubated for 20 mins in presence NADPH measured up to 90 mins by LC/MS/MS analysis; format: ADME, microsome; settings: liver microsomes, read-out: Stability
How it was run: (§1)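 Human or rat liver microsomal incubations. The read-outs were % parent remaining, % D-ring dealkylation metabolites, % GSH adducts, and half-life (min). The metabolites followed were CYP450-mediated oxidative de-alkylation products (phenols) and GSH conjugates.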

[23] = Oral bioavailability in C57BL6 mouse at 1 mg/kg administered as single dose measured up to 24 hrs post dose by LC-MS/MS analysis; format: ADME, organism-based; settings: in vivo
[24] = Tmax in cynomolgus monkey at 1 mg/kg, po administered as single dose measured up to 24 hrs post dose by LC-MS/MS analysis; format: ADME, organism-based, Macaca fascicularis; settings: in vivo
Homo sapiens = species on record: Homo sapiens; test: Inhibition of FFAR (unknown origin) at <10 uM
How it was run: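 Part of a proprietary selectivity counterscreen panel covering GPCRs (including the related free fatty acid receptors), nuclear hormone receptors, transporters, ion channels and hERG. Activity was scored against a 10 µM threshold.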

[25] = Stability in human liver microsomes assessed as parent compound remaining at 1 to 3 uM incubated for 20 mins in presence NADPH measured up to 90 mins by LC/MS/MS analysis; format: ADME, microsome; settings: liver microsomes, read-out: Stability; how it was run: as §1
[26] = Half life in Beagle dog at 0.5 mg/kg, iv administered as single dose measured up to 24 hrs post dose by LC-MS/MS analysis; format: ADME, organism-based, Canis lupus familiaris; settings: in vivo
[27] = target: T1, Amine oxidase [flavin-containing] B (Homo sapiens, UniProt P27338); test: Inhibition of MAO-B (unknown origin)
T1 sequence (P27338 whole entry): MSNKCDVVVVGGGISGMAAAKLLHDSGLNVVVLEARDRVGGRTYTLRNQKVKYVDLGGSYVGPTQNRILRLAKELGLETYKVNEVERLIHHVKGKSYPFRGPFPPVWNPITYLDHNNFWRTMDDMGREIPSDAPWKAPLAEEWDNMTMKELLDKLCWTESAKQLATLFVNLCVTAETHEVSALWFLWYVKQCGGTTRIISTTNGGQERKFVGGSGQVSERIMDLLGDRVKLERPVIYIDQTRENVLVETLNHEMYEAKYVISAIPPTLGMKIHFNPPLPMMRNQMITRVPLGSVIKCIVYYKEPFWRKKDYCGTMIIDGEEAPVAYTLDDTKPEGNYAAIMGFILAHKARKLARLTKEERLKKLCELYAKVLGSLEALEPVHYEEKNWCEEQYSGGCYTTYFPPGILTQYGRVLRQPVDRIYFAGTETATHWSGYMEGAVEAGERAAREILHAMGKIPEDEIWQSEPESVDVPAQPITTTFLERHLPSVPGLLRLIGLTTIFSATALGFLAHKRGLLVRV

[28] = Half life in human liver microsomes at 1 to 3 uM incubated for 20 mins in presence NADPH measured up to 90 mins by LC/MS/MS analysis; format: ADME, microsome; settings: liver microsomes

In the case of COc1cc(N2CC[C@@H](Oc3ccc(N4N=C(C(F)(F)F)[C@@H](C)[C@@H]4CC(=O)O)cc3)[C@H](C)C2)c(Cl)cn1, the Tmax [1] is reported as 1.3 h, the Activity (Mus musculus [2]) is reported as “Active” and the Activity (Mus musculus [3]) is reported as “Dose-dependent effect”. For the same compound, the Activity (Mus musculus [4]) was “Active”, the clearance [5] was 2.2 mL/min/kg and the Cmax [6] was 6 µM. For the same compound, the Activity (Mus musculus [7]) was “inactive”, the half-life [8] was 13 h and the Vd [9] was 0.7 L/kg. The clearance [10] was 3.4 mL/min/kg, the Tmax [11] was 1 h and the half-life [12] was 1.35 h. The EC50 [13] was 0.07 µM, the bioavailability [14] was 62% and the clearance [15] was 0.7 mL/min/kg. It also gave a Vd [16] of 0.4 L/kg, a bioavailability [17] of 47% and a clearance [18] of 2 mL/min/kg. The bioavailability [19] was 61%, the Vd [20] was 0.3 L/kg and the Vd [21] was 0.6 L/kg. It also gave a remaining at 20 min, up to 3 µM [22] of 75%, a bioavailability [23] of 100% and a Tmax [24] of 5 h. The inhibition (Homo sapiens) was “inactive”, the remaining at 20 min, up to 3 µM [25] was 89% and the half-life [26] was 5.2 h. The IC50 [27] was 6 µM and the half-life [28] was 1.7 h.

— ChEMBL document CHEMBL4020824, “Discovery of Potent and Orally Bioavailable Dihydropyrazole GPR40 Agonists” (J Med Chem, 2018)
